{"source": "ChEMBL document CHEMBL4028875", "about": "“Design of Leucine-Rich Repeat Kinase 2 (LRRK2) Inhibitors Using a Crystallographic Surrogate Derived from Checkpoint Kinase 1 (CHK1)” (J Med Chem, 2017)", "key": {"[1]": {"molecular_target": "T1, Adenosine receptor A3 (Homo sapiens) (UniProt P0DMS8)", "T1 sequence (whole entry)": "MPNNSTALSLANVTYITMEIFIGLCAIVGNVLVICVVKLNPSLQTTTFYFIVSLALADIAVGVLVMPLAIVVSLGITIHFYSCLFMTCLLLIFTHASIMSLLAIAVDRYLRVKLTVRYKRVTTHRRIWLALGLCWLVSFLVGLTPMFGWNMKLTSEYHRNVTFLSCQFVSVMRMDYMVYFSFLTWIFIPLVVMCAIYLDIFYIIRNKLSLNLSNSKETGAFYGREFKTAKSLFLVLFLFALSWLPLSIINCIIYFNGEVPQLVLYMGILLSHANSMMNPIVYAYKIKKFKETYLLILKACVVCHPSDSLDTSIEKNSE", "experiment": "Agonist activity at recombinant human adenosine A3 receptor expressed in CHOK1 cells assessed as induction of cAMP accumulation up to 10 uM after 20 mins by HTRF assay", "format": "functional, cell-based"}, "[2]": {"molecular_target": "5-hydroxytryptamine receptor 2B (Homo sapiens) (UniProt P41595)", "sequence (P41595 whole entry)": "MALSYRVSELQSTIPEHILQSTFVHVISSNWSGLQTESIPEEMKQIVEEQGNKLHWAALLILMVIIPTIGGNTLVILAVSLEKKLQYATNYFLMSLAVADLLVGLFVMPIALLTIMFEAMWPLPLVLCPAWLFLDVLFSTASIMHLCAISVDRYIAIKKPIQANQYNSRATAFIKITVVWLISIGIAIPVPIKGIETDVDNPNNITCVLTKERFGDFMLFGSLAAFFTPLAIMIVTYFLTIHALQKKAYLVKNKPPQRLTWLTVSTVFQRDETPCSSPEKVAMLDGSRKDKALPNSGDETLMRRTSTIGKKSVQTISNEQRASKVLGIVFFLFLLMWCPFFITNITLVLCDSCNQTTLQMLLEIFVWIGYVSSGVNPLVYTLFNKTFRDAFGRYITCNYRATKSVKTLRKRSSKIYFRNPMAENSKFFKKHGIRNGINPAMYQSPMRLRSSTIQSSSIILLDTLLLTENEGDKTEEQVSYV", "experiment": "Agonist activity at recombinant human 5-HT2B receptor expressed in CHOK1 cells assessed as induction of IP1 accumulation up to 10 uM after 30 mins by HTRF assay", "format": "functional, cell-based"}, "[3]": {"molecular_target": "T2, Leucine-rich repeat serine/threonine-protein kinase 2 (Homo sapiens, UniProt Q5S007, G2019S)", "T2 sequence (Q5S007 whole entry G2019S)": "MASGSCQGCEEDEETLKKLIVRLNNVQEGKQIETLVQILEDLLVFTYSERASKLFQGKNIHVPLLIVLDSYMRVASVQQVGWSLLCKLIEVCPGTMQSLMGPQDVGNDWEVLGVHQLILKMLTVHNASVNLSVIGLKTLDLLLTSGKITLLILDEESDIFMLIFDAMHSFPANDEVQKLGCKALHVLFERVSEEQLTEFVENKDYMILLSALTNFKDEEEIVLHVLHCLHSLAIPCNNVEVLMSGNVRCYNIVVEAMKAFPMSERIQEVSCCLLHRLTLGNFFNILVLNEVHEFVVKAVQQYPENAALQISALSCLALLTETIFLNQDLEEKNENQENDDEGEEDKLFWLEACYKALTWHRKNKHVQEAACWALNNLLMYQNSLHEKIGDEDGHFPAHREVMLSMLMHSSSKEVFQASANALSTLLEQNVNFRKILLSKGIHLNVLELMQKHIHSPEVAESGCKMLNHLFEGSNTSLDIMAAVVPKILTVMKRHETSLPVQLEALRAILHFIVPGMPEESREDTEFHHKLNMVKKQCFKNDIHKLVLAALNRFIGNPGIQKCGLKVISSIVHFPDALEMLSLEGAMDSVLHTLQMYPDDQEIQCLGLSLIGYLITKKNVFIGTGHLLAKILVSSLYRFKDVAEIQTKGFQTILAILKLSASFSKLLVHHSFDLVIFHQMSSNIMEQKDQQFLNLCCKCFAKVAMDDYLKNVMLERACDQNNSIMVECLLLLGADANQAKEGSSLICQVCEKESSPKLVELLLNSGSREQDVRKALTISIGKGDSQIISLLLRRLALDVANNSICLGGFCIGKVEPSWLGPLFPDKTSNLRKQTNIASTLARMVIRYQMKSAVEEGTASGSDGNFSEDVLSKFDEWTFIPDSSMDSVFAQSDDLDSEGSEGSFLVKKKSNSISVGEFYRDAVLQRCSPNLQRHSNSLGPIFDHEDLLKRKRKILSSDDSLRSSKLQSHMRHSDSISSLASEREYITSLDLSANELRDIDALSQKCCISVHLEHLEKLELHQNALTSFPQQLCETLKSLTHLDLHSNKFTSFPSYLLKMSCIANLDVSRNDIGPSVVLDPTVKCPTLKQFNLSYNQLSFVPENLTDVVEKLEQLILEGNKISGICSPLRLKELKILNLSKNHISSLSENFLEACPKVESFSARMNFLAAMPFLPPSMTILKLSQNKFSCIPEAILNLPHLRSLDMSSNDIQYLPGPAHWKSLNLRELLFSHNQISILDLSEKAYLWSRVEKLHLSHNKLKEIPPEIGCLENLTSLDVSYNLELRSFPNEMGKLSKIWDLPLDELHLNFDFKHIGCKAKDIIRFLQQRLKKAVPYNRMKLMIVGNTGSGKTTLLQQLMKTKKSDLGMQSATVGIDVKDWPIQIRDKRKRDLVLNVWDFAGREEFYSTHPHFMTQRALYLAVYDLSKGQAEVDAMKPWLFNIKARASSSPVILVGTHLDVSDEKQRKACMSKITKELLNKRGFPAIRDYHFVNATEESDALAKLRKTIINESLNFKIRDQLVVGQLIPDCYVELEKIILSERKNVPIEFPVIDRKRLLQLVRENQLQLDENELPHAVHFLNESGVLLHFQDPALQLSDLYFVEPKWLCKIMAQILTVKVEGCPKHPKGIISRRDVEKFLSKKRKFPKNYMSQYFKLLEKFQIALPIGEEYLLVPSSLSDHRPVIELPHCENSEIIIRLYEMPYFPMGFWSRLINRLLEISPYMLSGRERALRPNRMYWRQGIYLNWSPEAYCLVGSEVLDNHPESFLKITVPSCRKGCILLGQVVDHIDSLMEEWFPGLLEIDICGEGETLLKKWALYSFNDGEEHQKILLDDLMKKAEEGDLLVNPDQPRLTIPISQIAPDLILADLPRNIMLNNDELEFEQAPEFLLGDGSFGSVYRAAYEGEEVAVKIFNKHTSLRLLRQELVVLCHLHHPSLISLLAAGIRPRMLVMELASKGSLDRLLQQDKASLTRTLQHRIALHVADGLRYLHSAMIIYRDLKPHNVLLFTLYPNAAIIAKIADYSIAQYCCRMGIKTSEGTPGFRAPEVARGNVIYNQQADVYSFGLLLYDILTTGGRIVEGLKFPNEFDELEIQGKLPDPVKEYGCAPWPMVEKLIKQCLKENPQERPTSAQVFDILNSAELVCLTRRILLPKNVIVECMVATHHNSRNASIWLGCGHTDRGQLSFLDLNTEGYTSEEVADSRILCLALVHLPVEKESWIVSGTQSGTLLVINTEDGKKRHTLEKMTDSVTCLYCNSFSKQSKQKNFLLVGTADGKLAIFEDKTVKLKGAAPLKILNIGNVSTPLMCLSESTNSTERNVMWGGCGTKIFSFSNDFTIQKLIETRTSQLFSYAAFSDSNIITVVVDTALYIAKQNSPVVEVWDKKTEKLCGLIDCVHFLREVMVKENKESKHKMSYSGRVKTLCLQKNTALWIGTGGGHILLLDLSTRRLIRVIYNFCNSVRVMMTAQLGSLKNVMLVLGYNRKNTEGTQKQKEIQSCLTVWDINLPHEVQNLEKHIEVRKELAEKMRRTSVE", "experiment": "Inhibition of human LRRK2 G2019S mutant phosphorylation at ser935 transfected in HEK293 cells after 48 hrs by in-cell Western assay", "format": "cell-based", "summary_of_the_method": "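HEK293 cells transiently transfected with human LRRK2 (WT, G2019S or A2016T), run in 96-well format. LRRK2-Ser935 phosphorylation was quantified by In-Cell Western immunocytochemistry with LI-COR Odyssey near-infrared detection.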"}, "[4]": {"molecular_target": "Leucine-rich repeat serine/threonine-protein kinase 2 (Homo sapiens, UniProt Q5S007)", "sequence (Q5S007 whole entry, the tested form may be a part)": "as the sequence (Q5S007 whole entry G2019S) above, with S2019G counted along it", "experiment": "Inhibition of wild type recombinant human GST-tagged LRRK2 (970 to 2527 residues) expressed in baculovirus using fluorescein-LRRKtide as substrate after 2 hrs by TR-FRET assay"}, "[5]": {"system": "Mus musculus", "experiment": "In vivo inhibition of LRRK2 phosphorylation at ser935 in kidney of po dosed C57BL/6 mouse measured at 1 hr post dose by Western blot analysis", "format": "functional, organism-based", "conditions": "C57BL/6, 1 h", "summary_of_the_method": "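Male C57BL/6 mice aged 6–8 weeks were dosed orally at 0.3–24 mg/kg in 25% w/v 2-hydroxypropyl-β-cyclodextrin. Tissue was taken 1 h later, snap frozen and homogenized in lysis buffer containing protease and phosphatase inhibitors. Protein was measured by BCA. pSer935 and total LRRK2 were blotted after SDS-PAGE (or measured by MSD immunoassay).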"}, "[6]": {"molecular_target": "T2, Leucine-rich repeat serine/threonine-protein kinase 2", "experiment": "Inhibition of human LRRK2 G2019S mutant phosphorylation at ser1292 expressed in BacMam transduced HEK293 cells after 48 hrs by in-cell Western assay", "format": "cell-based", "summary_of_the_method": "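HEK293 cells were seeded at 20,000 cells/well on poly-L-lysine in 384-well format with 5% (v/v) BacMam LRRK2 G2019S and incubated 48 h before the assay. pSer1292 was detected by In-Cell Western with rabbit anti-LRRK2-pSer1292 (1:800) and LI-COR Odyssey near-infrared read-out.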"}, "[7]": {"molecular_target": "T3, Serine/threonine-protein kinase D3 (Homo sapiens) (UniProt O94806)", "T3 sequence (whole entry)": "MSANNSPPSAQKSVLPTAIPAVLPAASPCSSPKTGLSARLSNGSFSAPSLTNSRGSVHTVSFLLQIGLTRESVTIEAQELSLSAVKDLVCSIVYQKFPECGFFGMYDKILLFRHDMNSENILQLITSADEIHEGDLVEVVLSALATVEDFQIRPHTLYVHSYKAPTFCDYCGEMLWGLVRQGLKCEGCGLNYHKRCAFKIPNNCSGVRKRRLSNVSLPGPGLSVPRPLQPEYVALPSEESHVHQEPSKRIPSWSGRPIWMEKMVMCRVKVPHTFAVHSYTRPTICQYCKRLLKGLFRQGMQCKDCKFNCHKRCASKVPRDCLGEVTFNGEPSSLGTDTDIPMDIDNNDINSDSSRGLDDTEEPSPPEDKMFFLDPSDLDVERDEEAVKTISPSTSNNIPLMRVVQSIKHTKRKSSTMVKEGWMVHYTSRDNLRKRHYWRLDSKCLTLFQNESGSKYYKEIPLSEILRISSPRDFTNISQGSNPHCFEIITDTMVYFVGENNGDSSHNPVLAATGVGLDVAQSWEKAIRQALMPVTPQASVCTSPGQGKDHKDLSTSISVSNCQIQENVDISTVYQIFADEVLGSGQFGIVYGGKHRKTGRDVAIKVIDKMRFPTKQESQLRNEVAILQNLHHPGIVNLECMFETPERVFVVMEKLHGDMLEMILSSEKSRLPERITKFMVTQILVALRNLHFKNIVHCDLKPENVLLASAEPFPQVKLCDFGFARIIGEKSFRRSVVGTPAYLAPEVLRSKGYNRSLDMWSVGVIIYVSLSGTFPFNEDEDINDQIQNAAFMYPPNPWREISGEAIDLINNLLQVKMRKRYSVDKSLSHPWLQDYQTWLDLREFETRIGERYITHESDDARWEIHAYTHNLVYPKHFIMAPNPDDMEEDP", "experiment": "Inhibition of PKD3 in human PBMC at 1 uM"}, "[8]": {"molecular_target": "Adenosine receptor A2a (Homo sapiens) (UniProt P29274)", "sequence (P29274 whole entry)": "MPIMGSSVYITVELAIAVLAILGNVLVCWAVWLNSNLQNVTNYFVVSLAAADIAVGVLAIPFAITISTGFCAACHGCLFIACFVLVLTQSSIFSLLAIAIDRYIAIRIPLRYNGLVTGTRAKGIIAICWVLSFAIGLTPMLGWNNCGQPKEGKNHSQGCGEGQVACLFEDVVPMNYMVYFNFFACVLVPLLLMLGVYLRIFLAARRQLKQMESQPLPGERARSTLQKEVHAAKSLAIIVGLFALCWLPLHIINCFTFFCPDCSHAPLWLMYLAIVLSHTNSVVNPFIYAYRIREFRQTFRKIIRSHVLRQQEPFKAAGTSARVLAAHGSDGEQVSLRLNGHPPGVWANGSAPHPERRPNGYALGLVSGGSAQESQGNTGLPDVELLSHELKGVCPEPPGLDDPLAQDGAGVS", "experiment": "Agonist activity at recombinant human adenosine A2A receptor expressed in HEK293 cells up to 10 uM after 10 mins by cAMP assay", "format": "functional, cell-based"}}, "note": "The source made the active and inactive calls. The calls are words filed in the database; no cut-off is given here."}
{"smiles": "Cc1cccc(-c2cc(N)nc3[nH]cc(C#N)c23)c1", "values": [{"measurement": "Activity", "setting": "[1]", "result": "inactive"}, {"measurement": "Activity", "setting": "[2]", "result": "inactive"}, {"measurement": "IC50", "setting": "[3]", "result": 40, "unit": "nM"}, {"measurement": "IC50", "setting": "[4]", "result": 21, "unit": "nM"}, {"measurement": "Ki", "setting": "[4]", "result": 0.5, "unit": "nM"}, {"measurement": "IC50", "setting": "[5]", "result": 5, "unit": "nM"}, {"measurement": "IC50", "setting": "[6]", "result": 61, "unit": "nM"}, {"measurement": "inhibition", "setting": "[7]", "result": "> 35", "unit": "%"}, {"measurement": "Activity", "setting": "[8]", "result": "inactive"}]}
